Key:
[1] = biological target: T1, C5a anaphylatoxin chemotactic receptor 1 (Homo sapiens, UniProt P21730); assay: Antagonist activity at human C5a receptor expressed in CHO cells co-expressed with Galpha16 assessed as inhibition of anaphylatoxin C5a-induced intracellular calcium accumulation after 10 mins by FLIPR assay; assay type: functional, cell-based
T1 sequence (P21730 whole entry): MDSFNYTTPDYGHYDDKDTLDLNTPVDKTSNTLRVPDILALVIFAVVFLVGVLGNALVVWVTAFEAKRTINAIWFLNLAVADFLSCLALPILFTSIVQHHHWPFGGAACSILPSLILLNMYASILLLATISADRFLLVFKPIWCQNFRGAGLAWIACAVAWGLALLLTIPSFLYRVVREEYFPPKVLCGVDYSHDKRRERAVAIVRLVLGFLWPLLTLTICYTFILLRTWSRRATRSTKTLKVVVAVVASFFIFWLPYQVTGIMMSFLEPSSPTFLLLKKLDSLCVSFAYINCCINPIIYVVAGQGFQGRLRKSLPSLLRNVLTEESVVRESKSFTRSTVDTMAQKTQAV

[2] = biological target: T1, C5a anaphylatoxin chemotactic receptor 1; assay: Antagonist activity at C5a receptor in human PMNC assessed as inhibition of anaphylatoxin C5a-induced intracellular calcium accumulation after 10 mins by FLIPR assay; assay type: functional, cell-based
Summary of the method: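 Human neutrophils purified from whole blood on a Ficoll gradient, resuspended in Ca3 dye and plated at 50,000 cells/well in HBSS + 20 mM HEPES + 0.1% BSA. After 1 h at 37 °C, 5% CO2, compound added for 10 min, then 10 nM hC5a. Calcium response recorded on FLIPR.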

[3] = biological target: T1, C5a anaphylatoxin chemotactic receptor 1; assay: Displacement of [125I]human anaphylatoxin C5a from human C5a receptor expressed in CHO cells co-expressed with Galpha16 after 1 hr; assay type: cell-based
Summary of the method: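 Intact CHO-Gα16-C5aR cells plated at 50,000/well in growth medium with 10% FBS the day before. Medium replaced by HBSS + 20 mM HEPES + 0.1% BSA. Compound added for 10 min at rt, then 0.6 nM 125I-hC5a for 1 h at rt. Cells washed eight times with PBS + 1 mM CaCl2 + 0.1% BSA on a harvester.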

[4] = biological target: T1, C5a anaphylatoxin chemotactic receptor 1; assay: Agonist activity at human C5a receptor expressed in CHO cells co-expressed with Galpha16 assessed as effect on anaphylatoxin C5a-induced intracellular calcium accumulation after 10 mins by FLIPR assay; assay type: functional, cell-based
[5] = biological target: C-X-C chemokine receptor type 4 (Homo sapiens, UniProt P61073); assay: Inhibition of CXCR4 in human T cells; assay type: cell-based, T-cell
Chain of C-X-C chemokine receptor type 4 (P61073 whole entry): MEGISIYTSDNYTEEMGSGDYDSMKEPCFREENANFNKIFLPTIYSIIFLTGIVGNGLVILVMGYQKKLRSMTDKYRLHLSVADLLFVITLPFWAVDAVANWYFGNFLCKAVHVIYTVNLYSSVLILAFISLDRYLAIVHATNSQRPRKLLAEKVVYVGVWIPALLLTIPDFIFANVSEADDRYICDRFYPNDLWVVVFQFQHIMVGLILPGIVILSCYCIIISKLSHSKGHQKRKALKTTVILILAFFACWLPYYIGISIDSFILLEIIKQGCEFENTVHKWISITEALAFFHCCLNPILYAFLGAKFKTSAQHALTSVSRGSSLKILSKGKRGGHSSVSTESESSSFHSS

P2Y purinoceptor 2 = P2Y purinoceptor 2 (Homo sapiens, UniProt P41231); assay: Inhibition of human P2Y2 receptor expressed in CHO cells; assay type: cell-based
Chain of P2Y purinoceptor 2 (P41231 whole entry): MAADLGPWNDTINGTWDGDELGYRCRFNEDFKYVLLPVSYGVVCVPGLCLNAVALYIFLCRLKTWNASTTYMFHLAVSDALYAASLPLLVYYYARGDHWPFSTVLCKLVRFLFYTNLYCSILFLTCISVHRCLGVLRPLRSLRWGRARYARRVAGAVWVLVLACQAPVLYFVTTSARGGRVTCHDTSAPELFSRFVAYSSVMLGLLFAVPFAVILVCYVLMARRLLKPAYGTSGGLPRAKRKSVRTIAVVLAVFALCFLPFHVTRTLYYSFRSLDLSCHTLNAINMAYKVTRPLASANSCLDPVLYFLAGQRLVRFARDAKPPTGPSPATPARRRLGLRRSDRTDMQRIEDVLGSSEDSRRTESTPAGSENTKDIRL

Blood = assay: Inhibition of anaphylatoxin C5a-induced PMNC shape changes in human whole blood treated 10 mins before anaphylatoxin C5a-induced challenge measured after 40 mins by FACS analysis; assay type: functional, tissue-based
Summary of the method: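 Whole-blood assay. After stimulation, cells fixed with ice-cold 1% paraformaldehyde, then red cells lysed in ice-cold hypotonic buffer for 40 min on ice. Neutrophils gated by forward and side scatter on a flow cytometer. Shape change read as the rise in autofluorescence on the FL2-H channel.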

[6] = biological target: T2, C-X-C chemokine receptor type 3 (Homo sapiens, UniProt P49682); assay: Inhibition of CXCR3 in human T cells; assay type: cell-based, T-cell
T2 sequence (P49682 whole entry): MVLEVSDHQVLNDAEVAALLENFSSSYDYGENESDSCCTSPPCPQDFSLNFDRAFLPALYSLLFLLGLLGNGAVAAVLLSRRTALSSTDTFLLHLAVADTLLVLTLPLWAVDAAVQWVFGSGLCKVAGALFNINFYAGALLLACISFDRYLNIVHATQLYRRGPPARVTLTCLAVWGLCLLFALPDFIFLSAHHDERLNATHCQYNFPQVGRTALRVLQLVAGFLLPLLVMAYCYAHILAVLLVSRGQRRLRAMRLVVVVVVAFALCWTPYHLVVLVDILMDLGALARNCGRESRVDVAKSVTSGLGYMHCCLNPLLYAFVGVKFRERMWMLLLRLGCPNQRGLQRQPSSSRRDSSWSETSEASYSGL

[7] = Inhibition of anaphylatoxin C5a-induced chemotaxis in human PMNC; assay type: functional

Compound	IC50 [1] [µM]	IC50 [2] [nM]	IC50 [3] [µM]	EC50 [4] [µM]	IC50 [5] [µM]	IC50 (P2Y purinoceptor 2) [µM]	IC50 (Blood) [µM]	IC50 [6] [µM]	IC50 [7] [µM]
Cc1ccc(S(=O)(=O)N(CCCN(c2ccccc2)S(=O)(=O)c2ccc(C)cc2)c2ccccc2)cc1	> 60	> 60000							
CC(=O)c1ccccc1N(C)S(=O)(=O)c1ccc(C)cc1	> 60		> 60	> 60					
Cc1ccc(S(=O)(=O)N(C)c2ccccc2C(=O)c2ccsc2)cc1	0.6	400	1.7	> 60	> 60	> 60	> 60	> 60	> 60
Cc1ccc(S(=O)(=O)N(C)c2ccccc2C(=O)N2CCc3ccccc32)cc1	38.3		44.5	> 60					
C=CCN(c1ccccc1N(CC=C)S(=O)(=O)c1ccc(C)cc1)S(=O)(=O)c1ccc(C)cc1	0.3	59	0.3	> 60	> 60	> 60		> 60	2.5
CN(c1ccccc1N(C)S(=O)(=O)c1ccccc1)S(=O)(=O)c1ccccc1	> 60		> 60	> 60					
Cc1ccc(S(=O)(=O)N2Cc3ccccc3CN(S(=O)(=O)c3ccc(C)cc3)c3ccccc32)cc1	> 60		> 60	> 60					
Cc1ccc(S(=O)(=O)N(C)c2ccc(Cl)cc2C(=O)c2ccccc2)cc1	> 60		8.7	> 60					
Cc1ccc(S(=O)(=O)N(C)c2ccccc2N(C)S(=O)(=O)c2ccc(C)cc2)cc1	0.2	6.7	0.2	> 60	> 60	> 60	27	> 60	5.7
Cc1ccc(S(=O)(=O)N(C)c2ccc(Br)cc2C(=O)c2ccccc2)cc1	> 60		14.6	> 60					
Cc1ccc(S(=O)(=O)N2CCN(S(=O)(=O)c3ccc(C)cc3)c3ccccc32)cc1	> 60		> 60	> 60					
Cc1ccc(S(=O)(=O)N2CCN(S(=O)(=O)c3ccc(C)cc3)CC2)cc1	> 60	> 60000							

From ChEMBL document CHEMBL1153208, “Identification of a new class of small molecule C5a receptor antagonists” (Bioorg Med Chem Lett, 2010)
